The source of these data is PMC7382256 (Proceedings of the National Academy of Sciences of the …, 2020).

Among the targets are CSP4 (Caulobacter vibrioides, UniProt A0A0H3CCM2, K168R); CSP32 (Caulobacter vibrioides, UniProt A0A0H3CCM2, DEL161/K168R); CSP20 (Caulobacter vibrioides, UniProt A0A0H3CCM2, G165A/K168R); CSP30 (Caulobacter vibrioides, UniProt A0A0H3CCM2, DEL159/K168R); CSP21 (Caulobacter vibrioides, UniProt A0A0H3CCM2, K168R/P166A); CSP19 (Caulobacter vibrioides, UniProt A0A0H3CCM2, K164A/K168R); CSP14 (Caulobacter vibrioides, UniProt A0A0H3CCM2, K168R/N159A); CSP6 (Caulobacter vibrioides, UniProt A0A0H3CCM2, K168R); CSP25 (Caulobacter vibrioides, UniProt A0A0H3CCM2, K168R/K170A); CSP16 (Caulobacter vibrioides, UniProt A0A0H3CCM2, A161L/K168R); CSP9 (Caulobacter vibrioides, UniProt A0A0H3CCM2, D154A/K168R); CSP29 (Caulobacter vibrioides, UniProt A0A0H3CCM2, DEL158/K168R); CSP10 (Caulobacter vibrioides, UniProt A0A0H3CCM2, K168R/R155A); CSP28 (Caulobacter vibrioides, UniProt A0A0H3CCM2, DEL157/K168R); CSP23 (Caulobacter vibrioides, UniProt A0A0H3CCM2, K168A); CSP18 (Caulobacter vibrioides, UniProt A0A0H3CCM2, K168R/Y163A); CSP27 (Caulobacter vibrioides, UniProt A0A0H3CCM2, D172A/K168R); CSP15 (Caulobacter vibrioides, UniProt A0A0H3CCM2, K168R/S160A); CSP31 (Caulobacter vibrioides, UniProt A0A0H3CCM2, DEL160/K168R); CSP12 (Caulobacter vibrioides, UniProt A0A0H3CCM2, K168R/R157A); CSP2 (Caulobacter vibrioides, UniProt A0A0H3CCM2, K168R); H6-MBP-CSP2 (Caulobacter vibrioides, UniProt A0A0H3CCM2, K168R); CSP17 (Caulobacter vibrioides, UniProt A0A0H3CCM2, D162A/K168R); CSP22 (Caulobacter vibrioides, UniProt A0A0H3CCM2, K168R/R167A); CSP7 (Caulobacter vibrioides, UniProt A0A0H3CCM2, K168R); CSP26 (Caulobacter vibrioides, UniProt A0A0H3CCM2, A171L/K168R); CSP3 (Caulobacter vibrioides, UniProt A0A0H3CCM2, K168R); CSP13 (Caulobacter vibrioides, UniProt A0A0H3CCM2, F158A/K168R); CSP11 (Caulobacter vibrioides, UniProt A0A0H3CCM2, K168R/R156A).

What all share (assay type): binding
The target of test [1] is c-di-GMP. In words: Isothermal titration calorimetry. The note with it: ITC, 50 mM Tris·HCl pH 8.0, 100 mM NaCl, 15 °C; one-site model. The procedure, abridged:
(§1)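 Peptide or protein, c-di-GMP and buffer were degassed for 15 min; runs at 15 °C. Format 1: cell held about 10 µM peptide/protein and syringe about 200 µM c-di-GMP, 30 injections at 250-s spacing. Format 2 (reverse): cell held about 20 µM c-di-GMP and syringe about 100 µM peptide/protein, 18 injections at 120-s spacing. Concentrations were set by absorbance at 1-cm path.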

In the next test the target is CSP1 (Caulobacter vibrioides, UniProt A0A0H3CCM2). The procedure, abridged:
as §1

The test system of the next test is GMP. In words: Microscale thermophoresis. The note with it: N-terminally FITC-labeled CSP4. In a few lines: (§2)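 Binding of nucleotides to an N-terminally FITC-labelled, C-terminally amidated synthetic peptide (≥70% purity, dissolved in ultrapure water, concentration by spectrophotometry). Measured by microscale thermophoresis in standard-treated capillaries with blue-channel fluorescence, 30 s infrared heating at 50% of maximum laser power, then 5 s cooling. Buffer: 50 mM Tris·HCl pH 8.0, 100 mM NaCl, 0.1% polysorbate 20.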

In another test the test system is 2′3′-cGAMP. In words: Microscale thermophoresis. The note with it: N-terminally FITC-labeled CSP4. In a few lines: as §2
For a further test, the system named is 3′3′-c-di-AMP. In words: Microscale thermophoresis. The note with it: N-terminally FITC-labeled CSP4. The procedure, abridged: as §2
Test [2] has as its system c-di-GMP. In words: Microscale thermophoresis. The note with it: N-terminally FITC-labeled CSP4. The procedure, abridged: as §2
The test system of another test is 3′3′-cGAMP. In words: Microscale thermophoresis. The note with it: N-terminally FITC-labeled CSP4. In a few lines:
as §2

A further test concerns GTP. In words: Microscale thermophoresis. The note with it: N-terminally FITC-labeled CSP4. In a few lines: as §2
The next test deals with pGpG. In words: Microscale thermophoresis. The note with it: N-terminally FITC-labeled CSP4. In a few lines: as §2

pKd: −log10 of the molar value.

Chain of H6-MBP-CSP2 (A0A0H3CCM2 140-174 K168R): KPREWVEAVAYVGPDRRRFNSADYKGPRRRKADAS
Chain of CSP2 (A0A0H3CCM2 140-174 K168R): as above
Chain of CSP1 (A0A0H3CCM2 140-174): as the sequence (A0A0H3CCM2 140-174 K168R) above, with R29K counted along it
Chain of CSP3 (A0A0H3CCM2 144-172 K168R): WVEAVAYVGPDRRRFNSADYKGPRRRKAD

DRRRFNSADYKGPRRR [CSP8]: the “Kd to c-di-GMP” value on c-di-GMP [1] is reported as “No binding”.

Take `Nc1nc2c(ncn2[C@@H]2O[C@@H]3CO[P@](=O)(O)O[C@H]4[C@@H](O)[C@H](n5cnc6c(=O)[nH]c(N)nc65)O[C@@H]4CO[P@](=O)(O)O[C@H]3[C@H]2O)c(=O)[nH]1` [c-di-GMP, cyclic diguanylate (3'3'-c-di-GMP)]: the pKd at CSP4 is 6.75; on CSP1, 6.97; at CSP32, 6.47; on CSP20, 5.12; at CSP30, 5.90; at CSP21 it was 6.46. The pKd on CSP19 is 6.58; at CSP14, 6.66; at CSP6, 5.85; on CSP25, 6.56; at CSP16, 6.99; on CSP9, 5.76. Moreover, the pKd on CSP29 is 5.90; on CSP10 it was 5.83; on CSP28 it was 5.98; at CSP23 it was 5.32; at CSP18, 5.36; on CSP27, 5.76. Besides, the pKd on CSP15 is 6.68; at CSP31 it was 6.36; on CSP12 it was 6.11; on CSP2, 7.72; at H6-MBP-CSP2 it was 6.90; at CSP17, 6.84. In addition, the pKd is 5.74 on CSP22; 5.77 at CSP7; 6.60 at CSP26; 6.81 at CSP3; 6.85 at CSP13; 5.82 at CSP11.

As for RRRFNSADYKGPRRR [CSP5], at c-di-GMP [1], the “Kd to c-di-GMP” value is recorded as “No binding”.

As to Ac-DRRRFNSADYKGPRRRKAD-NH2 [CSP4], in the test with GMP, the “binding of GMP (MST)” value is “none of the related nucleotides or CDNs was able to bind”. The “binding of 2′3′-cGAMP (MST)” value in the test on 2′3′-cGAMP is “none of the related nucleotides or CDNs was able to bind”. In addition, in the test on 3′3′-c-di-AMP, the “binding of 3′3′-c-di-AMP (MST)” value is listed as “none of the related nucleotides or CDNs was able to bind”. Also, in the test on c-di-GMP [2], the “binding of c-di-GMP (MST)” value is recorded as “only c-di-GMP binding to CSP4 was observed”. Also, the “binding of 3′3′-cGAMP (MST)” value in the test with 3′3′-cGAMP is recorded as “none of the related nucleotides or CDNs was able to bind”. Moreover, the “binding of GTP (MST)” value with GTP is “none of the related nucleotides or CDNs was able to bind”. The “binding of pGpG (MST)” value in the test with pGpG is reported as “none of the related nucleotides or CDNs was able to bind”.
